Measurements as given in ChEMBL document CHEMBL3603743, “Design, synthesis and biological evaluation of saccharin-based N-hydroxybenzamides as histone deacetylases (HDACs) inhibitors” (Bioorg Med Chem, 2015).

Tests used:
[1] = biological target: Histone deacetylase (HDAC1 and HDAC2) (Homo sapiens, UniProt Q13547+Q92769); experiment: Inhibition of HDAC1/2 in human HeLa cells nuclear extracts using acetylated histone peptide as substrate after 30 mins by Color de Lys assay; assay type: cell-based
[2] = tested on: MDA-MB-231; experiment: Antiproliferative activity against human MDA-MB-231 cells after 48 hrs by MTT assay; assay type: functional, cell-based; details: MDA-MB-231, 48 h
[3] = tested on: PC-3; experiment: Antiproliferative activity against human PC3 cells after 48 hrs by MTT assay; assay type: functional, cell-based; details: PC-3, 48 h
[4] = tested on: MDA-MB-231; experiment: Induction of apoptosis in human MDA-MB-231 cells assessed as late apoptotic cells at 1 uM after 24 hrs using Annexin V-FITC and propidium iodide staining by flow cytometry (reference value: 4.04%); assay type: functional
How it was run: (§1)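 MDA-MB-231 cells (1.2 × 10⁵) exposed to compound for 24 h, then harvested and washed in PBS. Cells resuspended in Annexin V-FITC binding buffer, stained with Annexin V-FITC plus propidium iodide for 10 min at room temperature, held on ice and analysed by flow cytometry.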

[5] = tested on: MDA-MB-231; experiment: Induction of apoptosis in human MDA-MB-231 cells assessed as early apoptotic cells at 1 uM after 24 hrs using Annexin V-FITC and propidium iodide staining by flow cytometry (reference value: 2.60%); assay type: functional; how it was run: as §1
[6] = tested on: MDA-MB-231; experiment: Induction of apoptosis in human MDA-MB-231 cells assessed as late apoptotic cells at 4 uM after 24 hrs using Annexin V-FITC and propidium iodide staining by flow cytometry (reference value: 4.04%); assay type: functional; how it was run: as §1
[7] = tested on: MDA-MB-231; experiment: Induction of apoptosis in human MDA-MB-231 cells assessed as early apoptotic cells at 4 uM after 24 hrs using Annexin V-FITC and propidium iodide staining by flow cytometry (reference value: 2.60%); assay type: functional; how it was run: as §1
[8] = tested on: MDA-MB-231; experiment: Induction of apoptosis in human MDA-MB-231 cells assessed as total apoptotic cells at 1 uM after 24 hrs using Annexin V-FITC and propidium iodide staining by flow cytometry; assay type: functional; how it was run: as §1
[9] = Antiproliferative activity against human KG1 cells after 48 hrs by MTT assay; assay type: functional, cell-based; details: KG-1, 48 h

| IC50 [1] | Structure (SMILES) | also measured |
| --- | --- | --- |
| 0.3 µM | O=C(CCN1C(=O)c2ccccc2S1(=O)=O)Nc1ccc(C(=O)NO)cc1 |  |
| 0.419 µM | O=C(CCCN1C(=O)c2ccc(I)cc2S1(=O)=O)Nc1ccc(C(=O)NO)cc1 |  |
| 0.233 µM | O=C(CCCN1C(=O)c2ccccc2S1(=O)=O)Nc1ccc(C(=O)NO)cc1 | IC50 [2]: 8.71 µM; IC50 [3]: > 25 µM; Activity [4]: 4.06%; Activity [5]: 3.44%; Activity [6]: 5.35%; Activity [7]: 4.7%; Activity [8]: 7.5% |
| 2.02 µM | O=C(CCN1C(=O)c2ccc([N+](=O)[O-])cc2S1(=O)=O)Nc1ccc(C(=O)NO)cc1 |  |
| 0.523 µM | O=C(CCN1C(=O)c2ccc(I)cc2S1(=O)=O)Nc1ccc(C(=O)NO)cc1 |  |
| 1.51 µM | O=C(CCCN1C(=O)c2ccc(-c3ccccc3)cc2S1(=O)=O)Nc1ccc(C(=O)NO)cc1 | IC50 [2]: 9.9 µM; IC50 [9]: 11.6 µM; IC50 [3]: > 25 µM |
| > 5 µM | O=C(CCCCN1C(=O)c2ccc(-c3ccccc3)cc2S1(=O)=O)Nc1ccc(C(=O)NO)cc1 |  |
| 0.305 µM | O=C(CCCCN1C(=O)c2ccc(I)cc2S1(=O)=O)Nc1ccc(C(=O)NO)cc1 |  |
| 1.66 µM | O=C(CCCN1C(=O)c2ccc([N+](=O)[O-])cc2S1(=O)=O)Nc1ccc(C(=O)NO)cc1 |  |

The remaining lines, values behind:

| Structure (SMILES) | IC50 [1] | also measured |
| --- | --- | --- |
| O=C(NO)c1ccc(CN2C(=O)c3ccc(NC(=O)c4ccc(-c5ccccc5)cc4)cc3S2(=O)=O)cc1 | > 5 µM |  |
| O=C(CCCCN1C(=O)c2ccccc2S1(=O)=O)NCc1ccc(C(=O)NO)cc1 | 3.4 µM |  |
| O=C(CCCCCCC(=O)Nc1ccccc1)NO [VORINOSTAT] |  | Activity [4]: 3.32%; Activity [5]: 8%; Activity [6]: 7.66%; Activity [7]: 7.1%; Activity [8]: 11.32% |
| O=C(Cc1ccccc1)Nc1ccc2c(c1)S(=O)(=O)N(Cc1ccc(C(=O)NO)cc1)C2=O | 0.53 µM |  |
| O=C(CCCCCN1C(=O)c2ccccc2S1(=O)=O)NCc1ccc(C(=O)NO)cc1 | 2.65 µM |  |
| O=C(CCCN1C(=O)c2ccccc2S1(=O)=O)Nc1cccc(C(=O)NO)c1 | > 5 µM |  |
| O=C(NO)c1ccc(CN2C(=O)c3ccccc3S2(=O)=O)cc1 | 1.398 µM |  |
| O=C(NO)c1ccc(CN2C(=O)c3ccc(-c4ccccc4)cc3S2(=O)=O)cc1 | 0.386 µM |  |
| O=C(CCCCN1C(=O)c2ccccc2S1(=O)=O)Nc1cccc(C(=O)NO)c1 | > 5 µM |  |
| O=C(CCN1C(=O)c2ccc(-c3ccccc3)cc2S1(=O)=O)Nc1ccc(C(=O)NO)cc1 | 1.7 µM | IC50 [2]: 3.45 µM; IC50 [9]: 5.23 µM; IC50 [3]: 8.79 µM; Activity [4]: 7.49%; Activity [5]: 9.27%; Activity [6]: 9.86%; Activity [7]: 13.48%; Activity [8]: 16.76% |
| O=C(CCN1C(=O)c2ccccc2S1(=O)=O)NCc1ccc(C(=O)NO)cc1 | 2.79 µM |  |
| O=C(NO)c1ccc(CN2C(=O)c3ccc(NC(=O)c4ccc(C(F)(F)F)cc4)cc3S2(=O)=O)cc1 | 1.413 µM |  |
| O=C(CCCCCN1C(=O)c2ccc([N+](=O)[O-])cc2S1(=O)=O)Nc1cccc(C(=O)NO)c1 | > 5 µM |  |
| O=C(NO)c1ccc(CN2C(=O)c3ccc(NC(=O)c4ccc(F)cc4)cc3S2(=O)=O)cc1 | 0.646 µM |  |
| O=C(CCCCCN1C(=O)c2ccccc2S1(=O)=O)Nc1cccc(C(=O)NO)c1 | > 5 µM |  |
| COc1cc(C(=O)Nc2ccc3c(c2)S(=O)(=O)N(Cc2ccc(C(=O)NO)cc2)C3=O)cc(OC)c1OC | 1.71 µM |  |
| O=C(NO)c1ccc(CN2C(=O)c3ccc([N+](=O)[O-])cc3S2(=O)=O)cc1 | > 5 µM |  |
| O=C(NO)c1ccc(CN2C(=O)c3ccc(NC(=O)c4ccccc4)cc3S2(=O)=O)cc1 | 0.38 µM |  |
| Cc1ccc(/C=C/C(=O)Nc2ccc3c(c2)S(=O)(=O)N(Cc2ccc(C(=O)NO)cc2)C3=O)cc1 | 1.297 µM |  |
| O=C(CCN1C(=O)c2ccccc2S1(=O)=O)Nc1cccc(C(=O)NO)c1 | > 5 µM |  |
| O=C(NO)c1ccc(CN2C(=O)c3ccc(I)cc3S2(=O)=O)cc1 | 1.335 µM |  |
